pEC50, pIC50: −log10 of the molar value. Activity calls are given as the source filed them. The calls are words filed in the database; no cut-off is given here.
Assays:
[1] = Cytotoxicity in mouse NIH/3T3 cells assessed as reduction in cell viability incubated for 12 hrs by MTT assay; type: cell-based, NIH3T3
[2] = (§1) Antiviral activity against Influenza A virus (A/California/04/2009(H1N1)) ATCC VR-1737 infected in MDCK cells assessed as reduction in virus-induced cytopathic effect incubated for 48 hrs by Cell-titer-Glo luminescence assay; type: functional, cell-based; conditions: ATCC VR-1737, MDCK
Summary of the method: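 MDCK cells at 80% confluence were exposed to virus plus a range of inhibitor concentrations for 48 h at 37 °C, 5% CO2. CPE and cell viability were then read by CellTiter-Glo luminescence.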

[3] = as §1, with “Selectivity index, ratio of CC50 for cytotoxicity in MDCK cells assessed as reduction in cell viability incubated for 12 hrs by MTT assay to EC50 for antiviral” for “Antiviral”; type: toxicity, cell-based; conditions: dog, read-out: Ratio CC50/EC50
[4] = biological target: Polymerase acidic protein (Influenza A virus (A/Puerto Rico/8/1934(H1N1))) (UniProt P03433)
[5] = biological target: Polymerase acidic protein (Influenza A virus (A/Puerto Rico/8/1934(H1N1)), UniProt P03433); test: Inhibition of Influenza A virus RNA-dependent RNA polymerase PA N-terminal endonuclease using [6-FAM]AATCGCAGGCAGCACTC[TAM] substrate and measured over 45 mins by fluorescence based assay; conditions: for pIC50: read-out: IC50; for IC50: read-out: pIC50 (converted)
[6] = Cytotoxicity in MDCK cells assessed as reduction in cell viability incubated for 12 hrs by MTT assay; type: cell-based, Canis lupus familiaris; conditions: dog
[7] = as §1, with “Selectivity index, ratio of CC50 for cytotoxicity in mouse NIH/3T3 cells assessed as reduction in cell viability incubated for 12 hrs by MTT assay to EC50 for antiviral” for “Antiviral”; type: toxicity, cell-based; conditions: read-out: Ratio CC50/EC50
[8] = biological target: Macrophage metalloelastase (Homo sapiens) (UniProt P39900); test: Inhibition of human recombinant MMP12 at 200 uM incubated for 15 mins using OmniMMP fluorogenic substrate by fluorescence based assay
Sequence of Macrophage metalloelastase (Homo sapiens) (P39900 106-470 limits assumed): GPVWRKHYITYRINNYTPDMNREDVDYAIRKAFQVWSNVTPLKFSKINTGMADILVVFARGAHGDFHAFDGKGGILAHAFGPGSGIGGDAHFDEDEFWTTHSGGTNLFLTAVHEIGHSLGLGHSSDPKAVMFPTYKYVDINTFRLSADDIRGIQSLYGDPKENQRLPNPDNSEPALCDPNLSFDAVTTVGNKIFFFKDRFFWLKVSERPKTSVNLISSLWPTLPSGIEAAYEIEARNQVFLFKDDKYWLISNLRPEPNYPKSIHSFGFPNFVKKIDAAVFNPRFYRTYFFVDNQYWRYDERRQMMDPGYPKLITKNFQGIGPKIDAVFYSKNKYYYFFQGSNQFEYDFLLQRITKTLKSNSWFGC

[9] = biological target: Carbonic anhydrase 2 (Homo sapiens) (UniProt P00918); test: Inhibition of recombinant human CA2 expressed in Escherichia coli BL21 at 200 uM incubated for 15 mins using p-Nitrophenyl acetate substrate
[10] = biological target: Methionine aminopeptidase 2 (Homo sapiens) (UniProt P50579); test: Inhibition of recombinant human MetAP2 at 200 uM using Met-AMC as fluorogenic substrate by fluorescence assay
Sequence of Methionine aminopeptidase 2 (Homo sapiens) (P50579 2-478 limits assumed): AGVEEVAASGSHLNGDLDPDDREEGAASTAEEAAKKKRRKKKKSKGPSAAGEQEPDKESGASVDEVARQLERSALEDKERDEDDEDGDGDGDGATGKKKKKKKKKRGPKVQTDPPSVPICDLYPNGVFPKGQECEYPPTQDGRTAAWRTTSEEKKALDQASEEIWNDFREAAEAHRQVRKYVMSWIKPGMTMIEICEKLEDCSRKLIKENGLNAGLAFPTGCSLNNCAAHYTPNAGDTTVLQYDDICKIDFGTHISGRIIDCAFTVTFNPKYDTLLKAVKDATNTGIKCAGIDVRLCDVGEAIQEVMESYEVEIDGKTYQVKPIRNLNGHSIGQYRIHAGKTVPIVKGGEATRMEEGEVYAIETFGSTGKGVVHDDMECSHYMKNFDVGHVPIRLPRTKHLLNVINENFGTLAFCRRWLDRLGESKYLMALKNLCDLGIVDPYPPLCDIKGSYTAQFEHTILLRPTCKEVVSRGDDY

[11] = biological target: T1, Arginase-1 (Homo sapiens) (UniProt P05089); test: Inhibition of human Arg1 at 200 uM using thio-arginine substrate incubated for 30 mins by Ellman's reagent based assay
T1 sequence (whole entry): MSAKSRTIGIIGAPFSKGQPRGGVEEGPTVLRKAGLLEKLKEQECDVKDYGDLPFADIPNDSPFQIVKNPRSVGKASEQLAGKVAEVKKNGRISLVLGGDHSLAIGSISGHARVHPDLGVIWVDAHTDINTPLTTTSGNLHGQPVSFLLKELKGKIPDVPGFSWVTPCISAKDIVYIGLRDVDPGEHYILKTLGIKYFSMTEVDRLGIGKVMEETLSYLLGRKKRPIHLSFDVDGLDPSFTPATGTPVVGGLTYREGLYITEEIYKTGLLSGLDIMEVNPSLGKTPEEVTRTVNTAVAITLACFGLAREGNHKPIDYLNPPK

SMILES | ΔTm [4] [°C] | pIC50 [5] | IC50 [5] [nM] | also measured
O=C(O)c1[nH]c(-c2ccc(-c3nnn[nH]3)cc2)cc(=O)c1O | 14.1 | > 8.70 | < 2 | CC50 at 12 h [1]: > 800000 nM; pEC50 [2]: 5.11; selectivity ratio at 12 h [3]: > 100; CC50 at 12 h [6]: > 800000 nM; selectivity ratio at 12 h [7]: > 100
Cc1cccc(-c2cc(=O)c(O)c(C(=O)O)[nH]2)c1 | 10.7 | 8.32 | – | –
Cc1cc(=O)c(O)c(C(=O)O)[nH]1 | 11.1 | – | – | –
O=C(O)c1[nH]c(-c2ccccc2C(F)(F)F)cc(=O)c1O | 13.3 | > 8.70 | < 2 | CC50 at 12 h [1]: > 800000 nM; pEC50 [2]: 4.98; selectivity ratio at 12 h [3]: 35 to 75; CC50 at 12 h [6]: > 800000 nM; selectivity ratio at 12 h [7]: 35 to 75
CSc1ccccc1-c1cc(=O)c(O)c(C(=O)O)[nH]1 | 11.8 | 8.49 | – | –
O=C(O)c1[nH]c(-c2ccc(-c3nnn[nH]3)cc2C(F)(F)F)cc(=O)c1O | 17.8 | 7.33 | 0.0501 | inhibition [8]: inactive; CC50 at 12 h [1]: > 800000 nM; pEC50 [2]: 4.94; inhibition [9]: inactive; inhibition [10]: inactive; selectivity ratio at 12 h [3]: 35 to 75; inhibition [11]: inactive; CC50 at 12 h [6]: > 800000 nM; selectivity ratio at 12 h [7]: 35 to 75
CC(C)c1ccccc1-c1cc(=O)c(O)c(C(=O)O)[nH]1 | 11.6 | 8.49 | – | –
CC(C)c1cccc(-c2cc(=O)c(O)c(C(=O)O)[nH]2)c1 | 10.1 | 8.20 | – | –
O=C(O)/C(O)=C/C(=O)C1(Cc2ccc(Cl)cc2)CCN(Cc2ccccc2)CC1 | – | – | – | CC50 at 12 h [1]: > 800000 nM; pEC50 [2]: 5.13; selectivity ratio at 12 h [3]: 35 to 75; CC50 at 12 h [6]: > 800000 nM; selectivity ratio at 12 h [7]: 35 to 75
O=C(O)c1[nH]c(-c2ccc(Oc3ccccc3)cc2)cc(=O)c1O | 8.1 | 7.60 | – | –
Cc1ccccc1-c1cc(=O)c(O)c(C(=O)O)[nH]1 | 13.2 | – | – | –
O=C(O)c1ccc(-c2cc(=O)c(O)c(C(=O)O)[nH]2)cc1 | 11.9 | > 8.70 | < 2 | –
Cc1ccc(-c2cc(=O)c(O)c(C(=O)O)[nH]2)cc1 | 10.3 | 8.14 | – | –
COc1ccccc1-c1cc(=O)c(O)c(C(=O)O)[nH]1 | 11.9 | 8.64 | – | –
O=C1c2c(O)c(=O)ccn2N([C@@H]2c3ccccc3SCc3c2ccc(F)c3F)[C@@H]2COCCN12 [BALOXAVIR] | – | – | – | CC50 at 12 h [1]: > 800000 nM; pEC50 [2]: 5.66; CC50 at 12 h [6]: 20000 nM
O=C(O)c1[nH]c(-c2cccc(Oc3ccccc3)c2)cc(=O)c1O | 9 | 7.85 | – | –
O=C(O)c1cccc(-c2cc(=O)c(O)c(C(=O)O)[nH]2)c1 | 11.7 | 8.64 | – | –
Cc1cc(C(=O)O)ccc1-c1cc(=O)c(O)c(C(=O)O)[nH]1 | 15.3 | 6.64 | 0.251 | –
Cc1cc(-c2noc(=O)[nH]2)ccc1-c1cc(=O)c(O)c(C(=O)O)[nH]1 | 16.3 | 6.92 | 0.126 | inhibition [8]: inactive; inhibition [9]: inactive; inhibition [10]: inactive; inhibition [11]: inactive
CCc1ccccc1-c1cc(=O)c(O)c(C(=O)O)[nH]1 | 13.1 | > 8.70 | < 2 | –
O=C(O)c1[nH]c(-c2ccccc2)cc(=O)c1O | 8.5 | 8.25 | – | –
O=C(O)c1[nH]c(-c2cccc(-c3nnn[nH]3)c2)cc(=O)c1O | 12.9 | > 8.70 | < 2 | –
O=C(O)c1[nH]c(-c2ccccc2Oc2ccccc2)cc(=O)c1O | 10.4 | 8.22 | – | –
Cc1cc(-c2nnn[nH]2)ccc1-c1cc(=O)c(O)c(C(=O)O)[nH]1 | 16.5 | 6.96 | 0.1 | inhibition [8]: inactive; CC50 at 12 h [1]: > 800000 nM; pEC50 [2]: 4.67; inhibition [9]: inactive; inhibition [10]: 44%; selectivity ratio at 12 h [3]: 35 to 75; inhibition [11]: inactive; CC50 at 12 h [6]: > 800000 nM; selectivity ratio at 12 h [7]: 35 to 75

Reference: ChEMBL document CHEMBL4334499, “SAR Exploration of Tight-Binding Inhibitors of Influenza Virus PA Endonuclease” (J Med Chem, 2019)
